Measured values: ChEMBL document CHEMBL2029228, “Antimalarial activity of 9a-N substituted 15-membered azalides with improved in vitro and in vivo activity over azithromycin” (J Med Chem, 2012)
Activity calls are given as the source filed them. The rule behind the calls is not given here.

What was measured:
[1] = Aqueous solubility of the compound; type: physicochemical; settings: buffer
Plasmodium berghei = test: Antimalarial activity against Plasmodium berghei KBG173 infected in mouse assessed as cured mouse at 5 mg/kg, iv BID administered on day 3, 4 and 5 post infection measured up to day 31; type: functional, organism-based; parameters: dose 5 mg/kg
In short: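 Male mice (24–30 g) inoculated intraperitoneally with 5 × 10⁶ P. berghei KBG-173-infected erythrocytes; parasitemia about 1.0–3.7% by day 3. Dosing twice daily on days 3–5 postinfection. Blood smears negative on day 31 counted as cured, scored as cured/total mice (5 per dose). Mice losing ≥20% body weight sacrificed.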

Plasmodium falciparum = test: Antimalarial activity against mefloquine-resistant Plasmodium falciparum TM91C235 assessed as [3H]hypoxanthine incorporation after 48 hrs; type: functional, organism-based
In short: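 Tritiated hypoxanthine incorporation assay (Desjardins method, Milhous modification) with 48 h drug exposure. Uses P. falciparum clone TM91C235 (Southeast Asian, mefloquine-resistant). Compounds 2-fold diluted over 11 concentrations. IC50 derived by nonlinear logistic dose-response fitting, averaged where multiple runs were done.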

HepG2 = test: Cytotoxicity against human HepG2 cells after 24 hrs by MTS assay; type: cell-based; settings: HepG2, 24 h
In short: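 HepG2 cells kept in RPMI 1640 with 10% FBS plus antibiotics at 37 °C, 5% CO₂. 50 000 cells per well exposed to 10 two-fold serial dilutions for 24 h. MTS reagent then added for 2 h more, absorbance read at 490 nm, IC50 derived.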

SMILES	solubility [1]	Activity (Plasmodium berghei)	IC50 (Plasmodium falciparum) [nM]	IC50 (HepG2) [nM]
CC(=O)O.CC[C@H]1OC(=O)[C@H](C)[C@@H](O[C@H]2C[C@@](C)(OC)[C@@H](O)[C@H](C)O2)[C@H](C)[C@@H](O[C@@H]2O[C@H](C)C[C@H](N(C)C)[C@H]2O)[C@](C)(O)C[C@@H](C)CN(CCCNc2ccnc3cc(Cl)ccc23)[C@H](C)[C@@H](O)[C@]1(C)O	>= 10 mg kg-1			
CC(=O)O.CC[C@H]1OC(=O)[C@H](C)[C@@H](O[C@H]2C[C@@](C)(OC)[C@@H](O)[C@H](C)O2)[C@H](C)[C@@H](O[C@@H]2O[C@H](C)C[C@H](N(C)C)[C@H]2O)[C@](C)(O)C[C@@H](C)CN(CCCNc2ccnc3ccccc23)[C@H](C)[C@@H](O)[C@]1(C)O	>= 10 mg kg-1			
CC(=O)O.CC[C@H]1OC(=O)[C@H](C)[C@@H](O[C@H]2C[C@@](C)(OC)[C@@H](O)[C@H](C)O2)[C@H](C)[C@@H](O[C@@H]2O[C@H](C)C[C@H](N(C)C)[C@H]2O)[C@](C)(O)C[C@@H](C)CN(CCCNC(=O)CCc2ccccc2)[C@H](C)[C@@H](O)[C@]1(C)O	>= 10 mg kg-1			
CC[C@H]1OC(=O)[C@H](C)[C@@H](O[C@H]2C[C@@](C)(OC)[C@@H](O)[C@H](C)O2)[C@H](C)[C@@H](O[C@@H]2O[C@H](C)C[C@H](N(C)C)[C@H]2O)[C@](C)(O)C[C@@H](C)CN(CCCNC(=O)CCc2ccccc2)[C@H](C)[C@@H](O)[C@]1(C)O		inactive		
CC(=O)O.CC[C@H]1OC(=O)[C@H](C)[C@@H](O[C@H]2C[C@@](C)(OC)[C@@H](O)[C@H](C)O2)[C@H](C)[C@@H](O[C@@H]2O[C@H](C)C[C@H](N(C)C)[C@H]2O)[C@](C)(O)C[C@@H](C)CN(CCC(=O)N[C@H](C)c2cccc3ccccc23)[C@H](C)[C@@H](O)[C@]1(C)O	>= 10 mg kg-1			
CC[C@H]1OC(=O)[C@H](C)[C@@H](O[C@H]2C[C@@](C)(OC)[C@@H](O)[C@H](C)O2)[C@H](C)[C@@H](O[C@@H]2O[C@H](C)C[C@H](N(C)C)[C@H]2O)[C@](C)(O)C[C@@H](C)CN(CCCNc2ccnc3ccccc23)[C@H](C)[C@@H](O)[C@]1(C)O		inactive		
CC[C@H]1OC(=O)[C@H](C)[C@@H](O[C@H]2C[C@@](C)(OC)[C@@H](O)[C@H](C)O2)[C@H](C)[C@@H](O[C@@H]2O[C@H](C)C[C@H](N(C)C)[C@H]2O)[C@](C)(O)C[C@@H](C)CN(CCC(=O)N[C@H](C)c2cccc3ccccc23)[C@H](C)[C@@H](O)[C@]1(C)O		inactive		
CC(=O)O.CC[C@H]1OC(=O)[C@H](C)[C@@H](O[C@H]2C[C@@](C)(OC)[C@@H](O)[C@H](C)O2)[C@H](C)[C@@H](O[C@@H]2O[C@H](C)C[C@H](N(C)C)[C@H]2O)[C@](C)(O)C[C@@H](C)CN(CCCNCc2ccnc3ccccc23)[C@H](C)[C@@H](O)[C@]1(C)O	>= 10 mg kg-1			
CC[C@H]1OC(=O)[C@H](C)[C@@H](O[C@H]2C[C@@](C)(OC)[C@@H](O)[C@H](C)O2)[C@H](C)[C@@H](O[C@@H]2O[C@H](C)C[C@H](N(C)C)[C@H]2O)[C@](C)(O)C[C@@H](C)CN(CCC(=O)NCCCc2ccccc2)[C@H](C)[C@@H](O)[C@]1(C)O			89	40000
CC[C@H]1OC(=O)[C@H](C)[C@@H](O)[C@H](C)[C@@H](O[C@@H]2O[C@H](C)C[C@H](N(C)C)[C@H]2O)[C@](C)(O)C[C@@H](C)CN(CCCNc2ccnc3cc(Cl)ccc23)[C@H](C)[C@@H](O)[C@]1(C)O			13	35000
CC[C@H]1OC(=O)[C@H](C)[C@@H](O[C@H]2C[C@@](C)(OC)[C@@H](O)[C@H](C)O2)[C@H](C)[C@@H](O[C@@H]2O[C@H](C)C[C@H](N(C)C)[C@H]2O)[C@](C)(O)C[C@@H](C)CN(CCCNCc2ccnc3ccccc23)[C@H](C)[C@@H](O)[C@]1(C)O		inactive		
CC[C@H]1OC(=O)[C@H](C)[C@@H](O[C@H]2C[C@@](C)(OC)[C@@H](O)[C@H](C)O2)[C@H](C)[C@@H](O[C@@H]2O[C@H](C)C[C@H](N(C)C)[C@H]2O)[C@](C)(O)C[C@@H](C)CN(CCCNC(=O)CCCCc2ccccc2)[C@H](C)[C@@H](O)[C@]1(C)O			92	49000
CC[C@H]1OC(=O)[C@H](C)[C@@H](O)[C@H](C)[C@@H](O[C@@H]2O[C@H](C)C[C@H](N(C)C)[C@H]2O)[C@](C)(O)C[C@@H](C)CN(CCCNCc2ccncc2)[C@H](C)[C@@H](O)[C@]1(C)O			3890	> 50000
CC[C@H]1OC(=O)[C@H](C)[C@@H](O[C@H]2C[C@@](C)(OC)[C@@H](O)[C@H](C)O2)[C@H](C)[C@@H](O[C@@H]2O[C@H](C)C[C@H](N(C)C)[C@H]2O)[C@](C)(O)C[C@@H](C)CN(CCC(=O)NCc2ccccc2)[C@H](C)[C@@H](O)[C@]1(C)O			261	> 50000
CC[C@H]1OC(=O)[C@H](C)[C@@H](O)[C@H](C)[C@@H](O)[C@](C)(O)C[C@@H](C)CN(CCCNCc2cnc3ccccc3c2)[C@H](C)[C@@H](O)[C@]1(C)O			1890	> 50000
CC[C@H]1OC(=O)[C@H](C)[C@@H](O[C@H]2C[C@@](C)(OC)[C@@H](O)[C@H](C)O2)[C@H](C)[C@@H](O[C@@H]2O[C@H](C)C[C@H](N(C)C)[C@H]2O)[C@](C)(O)C[C@@H](C)CN(CCCNCc2ccccc2)[C@H](C)[C@@H](O)[C@]1(C)O			104	> 50000
